Experimental data reported in ChEMBL document CHEMBL5058577, “EUbOPEN Chemogenomics Library 2 (Multiplex)” (2022).

Test system: Fibroblast
Assay: Multiplex assay against human fibroblast
Format: toxicity, cell-based
How it was run: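 On a CQ1 microscope at 37°C and 5% CO2, live cells were imaged after compound addition. They had been stained at seeding with Hoechst33342, BioTracker Green Microtubule Cytoskeleton Dye, MitoTracker Red and Annexin V Alexa Fluor 680. CellPathfinder machine-learning gating assigned cells to Hoechst high-intensity objects or normal cells, normal cells to healthy, pyknosed or fragmented nuclei, and pyknosed cells to mitotic or apoptotic. Tubulin, mitochondrial-mass and membrane-permeability phenotypes are per cents of healthy-nucleus cells.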

[1] = 12 h, 1 µM, compound concentration 1 uM, replicate 1
[2] = 12 h, 1 µM, compound concentration 1 uM, replicate 2
[3] = 12 h, 10 µM, compound concentration 10 uM, replicate 1
[4] = 12 h, 10 µM, compound concentration 10 uM, replicate 2
[5] = 24 h, 1 µM, compound concentration 1 uM, replicate 1
[6] = 24 h, 1 µM, compound concentration 1 uM, replicate 2
[7] = 24 h, 10 µM, compound concentration 10 uM, replicate 1
[8] = 24 h, 10 µM, compound concentration 10 uM, replicate 2
[9] = 48 h, 1 µM, compound concentration 1 uM, replicate 1
[10] = 48 h, 1 µM, compound concentration 1 uM, replicate 2
[11] = 48 h, 10 µM, compound concentration 10 uM, replicate 1
[12] = 48 h, 10 µM, compound concentration 10 uM, replicate 2

CN1CCN(c2ccc(Nc3c4ccccc4nc4ccccc34)cc2)CC1.Cl.Cl.O
Population Apoptotic (%) [1]: 47% | Population Fragmented Nuclei (%) [1]: 15% | Population Healthy Nuclei (%) [1]: 69% | Population Hoechst High Intensity Objects (%) [1]: 1% | Population Membrane Permeable-Phenotype (%) [1]: 0% | Population Mitochondria Different-Phenotype (%) [1]: 3% | Population Mitotic Cells (%) [1]: 52% | Population Normal (%) [1]: 98% | Population Pyknosed Nuclei (%) [1]: 14% | Population Tubulin-Different-Phenotype (%) [1]: 23% | Total Cell Count [1]: 135 | Population Apoptotic (%) [2]: 44% | Population Fragmented Nuclei (%) [2]: 28% | Population Healthy Nuclei (%) [2]: 56% | Population Membrane Permeable-Phenotype (%) [2]: 5% | Population Mitochondria Different-Phenotype (%) [2]: 5% | Population Mitotic Cells (%) [2]: 56% | Population Pyknosed Nuclei (%) [2]: 15% | Population Tubulin-Different-Phenotype (%) [2]: 34% | Total Cell Count [2]: 160 | Population Apoptotic (%) [3]: 91% | Population Fragmented Nuclei (%) [3]: 42% | Population Healthy Nuclei (%) [3]: 49% | Population Hoechst High Intensity Objects (%) [3]: 8% | Population Membrane Permeable-Phenotype (%) [3]: 0% | Population Mitochondria Different-Phenotype (%) [3]: 47% | Population Mitotic Cells (%) [3]: 8% | Population Normal (%) [3]: 91% | Population Pyknosed Nuclei (%) [3]: 8% | Population Tubulin-Different-Phenotype (%) [3]: 90% | Total Cell Count [3]: 158 | Population Apoptotic (%) [4]: 66% | Population Fragmented Nuclei (%) [4]: 65% | Population Healthy Nuclei (%) [4]: 29% | Population Hoechst High Intensity Objects (%) [4]: 16% | Population Membrane Permeable-Phenotype (%) [4]: 4% | Population Mitochondria Different-Phenotype (%) [4]: 13% | Population Mitotic Cells (%) [4]: 33% | Population Normal (%) [4]: 83% | Population Pyknosed Nuclei (%) [4]: 4% | Population Tubulin-Different-Phenotype (%) [4]: 79% | Total Cell Count [4]: 177 | Population Apoptotic (%) [5]: 70% | Population Fragmented Nuclei (%) [5]: 21% | Population Healthy Nuclei (%) [5]: 65% | Population Hoechst High Intensity Objects (%) [5]: 0% | Population Membrane Permeable-Phenotype (%) [5]: 0% | Population Mitochondria Different-Phenotype (%) [5]: 2% | Population Mitotic Cells (%) [5]: 29% | Population Normal (%) [5]: 99% | Population Pyknosed Nuclei (%) [5]: 12% | Population Tubulin-Different-Phenotype (%) [5]: 12% | Total Cell Count [5]: 139 | Population Apoptotic (%) [6]: 60% | Population Fragmented Nuclei (%) [6]: 29% | Population Healthy Nuclei (%) [6]: 57% | Population Membrane Permeable-Phenotype (%) [6]: 3% | Population Mitochondria Different-Phenotype (%) [6]: 7% | Population Mitotic Cells (%) [6]: 40% | Population Normal (%) [6]: 100% | Population Tubulin-Different-Phenotype (%) [6]: 39% | Total Cell Count [6]: 155 | Population Apoptotic (%) [7]: 77% | Population Fragmented Nuclei (%) [7]: 47% | Population Healthy Nuclei (%) [7]: 39% | Population Hoechst High Intensity Objects (%) [7]: 16% | Population Membrane Permeable-Phenotype (%) [7]: 1% | Population Mitochondria Different-Phenotype (%) [7]: 66% | Population Mitotic Cells (%) [7]: 22% | Population Normal (%) [7]: 83% | Population Pyknosed Nuclei (%) [7]: 12% | Population Tubulin-Different-Phenotype (%) [7]: 94% | Total Cell Count [7]: 206 | Population Apoptotic (%) [8]: 60% | Population Fragmented Nuclei (%) [8]: 69% | Population Healthy Nuclei (%) [8]: 27% | Population Hoechst High Intensity Objects (%) [8]: 21% | Population Membrane Permeable-Phenotype (%) [8]: 6% | Population Mitochondria Different-Phenotype (%) [8]: 34% | Population Mitotic Cells (%) [8]: 40% | Population Normal (%) [8]: 78% | Population Pyknosed Nuclei (%) [8]: 3% | Population Tubulin-Different-Phenotype (%) [8]: 84% | Total Cell Count [8]: 205 | Population Apoptotic (%) [9]: 66% | Population Fragmented Nuclei (%) [9]: 23% | Population Healthy Nuclei (%) [9]: 70% | Population Hoechst High Intensity Objects (%) [9]: 1% | Population Membrane Permeable-Phenotype (%) [9]: 0% | Population Mitochondria Different-Phenotype (%) [9]: 4% | Population Mitotic Cells (%) [9]: 33% | Population Normal (%) [9]: 98% | Population Pyknosed Nuclei (%) [9]: 6% | Population Tubulin-Different-Phenotype (%) [9]: 26% | Total Cell Count [9]: 144 | Population Apoptotic (%) [10]: 55% | Population Fragmented Nuclei (%) [10]: 25% | Population Healthy Nuclei (%) [10]: 68% | Population Membrane Permeable-Phenotype (%) [10]: 1% | Population Mitotic Cells (%) [10]: 44% | Population Pyknosed Nuclei (%) [10]: 5% | Total Cell Count [10]: 157 | Population Apoptotic (%) [11]: 68% | Population Fragmented Nuclei (%) [11]: 71% | Population Healthy Nuclei (%) [11]: 15% | Population Hoechst High Intensity Objects (%) [11]: 45% | Population Membrane Permeable-Phenotype (%) [11]: 15% | Population Mitochondria Different-Phenotype (%) [11]: 30% | Population Mitotic Cells (%) [11]: 31% | Population Normal (%) [11]: 54% | Population Pyknosed Nuclei (%) [11]: 12% | Population Tubulin-Different-Phenotype (%) [11]: 25% | Total Cell Count [11]: 235 | Population Apoptotic (%) [12]: 0% | Population Fragmented Nuclei (%) [12]: 88% | Population Healthy Nuclei (%) [12]: 11% | Population Hoechst High Intensity Objects (%) [12]: 38% | Population Membrane Permeable-Phenotype (%) [12]: 25% | Population Mitochondria Different-Phenotype (%) [12]: 12% | Population Mitotic Cells (%) [12]: 0% | Population Normal (%) [12]: 61% | Population Pyknosed Nuclei (%) [12]: 0% | Population Tubulin-Different-Phenotype (%) [12]: 56% | Total Cell Count [12]: 236
